Tested on: xenograft tumors of murine glioma GL261 cells
Assay: GL261 xenograft tumor model
Type: in vivo, C57BL/6 mice
Procedure, shortened: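 About 3 × 10⁶ GL261 cells implanted subcutaneously at the left scapula of male C57BL/6 mice (6–8 weeks). At 100–300 mm³, mice randomized (n = 7/group). Vehicle (0.5% methylcellulose) oral daily. TMZ 100 mg/kg oral every 2 days, alone or with 50 mg/kg. Endpoint: tumour weight; body weight; CD31 immunohistochemistry (1:200) on 4 μm paraffin sections.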

`Cn1nnc2c(C(N)=O)ncn2c1=O` [TMZ, temozolomide] was tested, and the body weight (GL261 xenograft mice, vs control (co-treatment vs TMZ group)) was “significantly decreased” and the tumor inhibition rate (TMZ only, 100 mg/kg oral every 2 days) was 34.15%.

— paper PMC7016295 (Acta Pharmaceutica Sinica. B, 2019)
